Common to all, as to format: functional
Assay [1] concerns Plasmodium berghei. The assay is described as follows: Change in mean survival time for control (average 6.2 days) versus treated mice (Mus musculus) 72 hrs after […] subcutaneous dose.
In assay [2] the test system is Plasmodium berghei. The assay is described as follows: Change in mean survival time for control (average 6.2 days) versus treated mice (Mus musculus) 72 hrs after 160 mg/kg subcutaneous dose.
Assay [3] concerns Plasmodium berghei. Kind of assay: Change in mean survival time for control (average of 6.2 days) versus treated mice (Mus musculus) 72 hrs after 80 mg/kg subcutaneous dose.
The subject of assay [4] is Mus musculus. Kind of assay: Antimalarial activity, administered as a single subcutaneous dose of 80 mg/kg, 72 hrs post infection measured as number of mice (Mus musculus) surviving at 60 days post infection. The gist of the method:
(§1)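 Mice were infected with a normal drug-sensitive Plasmodium berghei strain. At 72 h postinfection each received one subcutaneous dose of compound dissolved or suspended in peanut oil, in five-mouse groups per dose. The read-out was the number of mice alive at 60 days postinfection, which were scored as cured.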

Assay [5] deals with Plasmodium berghei. Kind of assay: Antimalarial activity as 60-day survivors in Plasmodium berghei infected mice (Mus musculus) after single 160mg/kg subcutaneous dose 72 hr post infection. The gist of the method: as §1
Assay [6] concerns Plasmodium berghei. The assay is described as follows: Antimalarial activity as 60-day survivors in infected mice (Mus musculus) after single 320mg/kg subcutaneous dose 72 hr post infection. In outline:
as §1

Assay [7] relates to Plasmodium berghei. Kind of assay: Change in mean survival time for control (average 6.2 days) versus treated mice (Mus musculus) 72 hrs after 20 mg/kg subcutaneous dose.
Assay [8] has as its system Plasmodium berghei. The assay is described as follows: Change in mean survival time for control (average 6.2 days) versus treated mice (Mus musculus) 72 hrs after 5 mg/kg subcutaneous dose.
Assay [9] concerns Plasmodium berghei. The assay is described as follows: Difference in mean survival time in mice (Mus musculus) (control = 6.2 days) after single 40mg/kg subcutaneous dose 72hr post infection.
Assay [10] has as its system Plasmodium berghei. Kind of assay: Change in mean survival time for control (average 6.2 days) versus treated mice (Mus musculus) 72 hrs after 640 mg/kg subcutaneous dose.
The test system of assay [11] is Plasmodium berghei. The assay is described as follows: Change in mean survival time for control (average 6.2 days) versus treated mice (Mus musculus) 72 hrs after 10 mg/kg subcutaneous dose.
For assay [12], the system named is Mus musculus. The assay is described as follows: Delta MST, difference in mean survival time of the control mice (an average of 6.2 days) from the mean survival time of the treated mice after a single sc dose of 1.25 mg/kg, 72-h postinfection. The conditions noted are these: route subcutaneous.
Assay [13] relates to Mus musculus. The assay is described as follows: Antimalarial activity, administered as a single subcutaneous dose of 640 mg/kg, 72 hrs post infection measured as number of mice (Mus musculus) surviving at 60 days post infection. In outline: as §1
In assay [14] the test system is Plasmodium berghei. Kind of assay: Change in mean survival time for control (average 6.2 days) versus treated mice (Mus musculus) 72 hrs after 320 mg/kg subcutaneous dose.

Each structure is given as a SMILES string.

Take `Oc1c(CNC2CCCCC2)cc(Nc2ccnc3cc(Cl)ccc23)cc1-c1ccc(Cl)cc1`: the “Delta MST” value with Plasmodium berghei [1] came to 0.5 days; in the assay on Plasmodium berghei [2], 20.6 days; in the assay with Plasmodium berghei [3], 23.6 days; in the assay with Plasmodium berghei [7], 12.9 days; in the assay on Plasmodium berghei [8], 1.5 days; in the assay with Plasmodium berghei [9] it was 17.9 days. Further, the “Delta MST” value with Plasmodium berghei [10] was 17.6 days; in the assay with Plasmodium berghei [11] it was 4.1 days; in the assay with Mus musculus [12] it was 0.7 days; with Plasmodium berghei [14] it was -0.4 days. Besides, the “No. of mice cured” value in the assay with Mus musculus [4] is listed as 3; in the assay on Plasmodium berghei [5] it was 4; with Plasmodium berghei [6], 4; in the assay on Mus musculus [13] it was 4.
